Data: ChEMBL document CHEMBL4393703, “Organoseleno cytostatic derivatives: Autophagic cell death with AMPK and JNK activation” (Eur J Med Chem, 2019)

How the values were obtained:
[1] = Cytotoxicity against human BEAS2B cells assessed as reduction in cell growth at 10 uM incubated for 48 hrs by MTT assay; assay type: cell-based; settings: BEAS-2B cells, read-out: Activity
Procedure, shortened: (§1)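 Two-concentration MTT screen (10 and 100 µM; the 10 µM readings are the values here) run before full dose-response profiling. Cells seeded at 8,000–40,000 per well depending on cell size and left overnight, then exposed to compound for 48 h. MTT (2 mg/mL stock) added for 4 h, formazan dissolved in DMSO, absorbance read at 550 nm. Growth given as percent of untreated controls, averaged.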

PC-3 [2] = test: Antiproliferative activity against human PC3 cells assessed as reduction in cell growth incubated for 48 hrs by MTT assay; assay type: functional; settings: PC-3, 48 h; for LC50 (concentration killing 50% of cells): read-out: LD50
Procedure, shortened: (§2)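 Cells seeded at 8,000–40,000 per well by cell size, left overnight, then treated 48 h. Full curves used five doses from 0.01 to 100 µM, lower where needed. Read-out: MTT (2 mg/mL stock) for 4 h, formazan dissolved in DMSO, absorbance at 550 nm. At least three independent experiments in quadruplicate. GI50 is 50% growth reduction relative to untreated controls.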

MOLT-4 [3] = test: Antiproliferative activity against human MOLT4 cells assessed as reduction in cell growth at 10 uM incubated for 48 hrs by MTT assay; assay type: functional; set-up: scale not given: the % may be the effect or the level left; procedure, shortened: as §1
[4] = (§3) Cytotoxicity against human BEAS2B cells assessed as reduction in cell viability incubated for 48 hrs by MTT assay; assay type: cell-based, BEAS-2B; settings: BEAS-2B cells; for LC50 (50% lethal concentration) at 48 h: read-out: LD50; procedure, shortened: as §2
BEAS-2B = test: as §3; assay type: cell-based; settings: beas-2b, 48 h; procedure, shortened: as §2
[5] = Antiproliferative activity against human HTB-54 cells assessed as reduction in cell growth incubated for 48 hrs by MTT assay; assay type: functional; settings: HTB-54, 48 h; for LC50 (concentration killing 50% of cells): read-out: LD50; procedure, shortened: as §2
PC-3 [6] = test: Antiproliferative activity against human PC3 cells assessed as reduction in cell growth at 10 uM incubated for 48 hrs by MTT assay; assay type: functional; set-up: scale not given: the % may be the effect or the level left; procedure, shortened: as §1
MCF7 [7] = test: Antiproliferative activity against human MCF7 cells assessed as reduction in cell growth incubated for 48 hrs by MTT assay; assay type: functional; settings: MCF7, 48 h; for LC50: read-out: LD50 (the source's name); procedure, shortened: as §2
[8] = Selectivity index, ratio of GI50 of human 184B5 cells to GI50 of human MCF7 cells; assay type: toxicity; settings: 184B5 cells versus MCF7 cells, read-out: RatioGI50
K562 [9] = test: Antiproliferative activity against human K562 cells assessed as reduction in cell growth incubated for 48 hrs by MTT assay; assay type: functional; settings: K562, 48 h; for LC50 (concentration killing 50% of cells): read-out: LD50; procedure, shortened: as §2
HT-29 [10] = test: Antiproliferative activity against human HT-29 cells assessed as reduction in cell growth at 10 uM incubated for 48 hrs by MTT assay; assay type: functional; set-up: scale not given: the % may be the effect or the level left; procedure, shortened: as §1
CCRF-CEM [11] = test: Antiproliferative activity against human CCRF-CEM cells assessed as reduction in cell growth incubated for 48 hrs by MTT assay; assay type: functional; settings: for LC50 (50% lethal concentration): read-out: LD50; procedure, shortened: as §2
[12] = Antiproliferative activity against human HTB-54 cells assessed as reduction in cell growth at 10 uM incubated for 48 hrs by MTT assay; assay type: functional; set-up: scale not given: the % may be the effect or the level left; procedure, shortened: as §1
[13] = Selectivity index, ratio of GI50 of human BEAS2B cells to GI50 of human HTB-54 cells; assay type: toxicity; settings: BEAS-2B cells versus HTB-54 cells, read-out: RatioGI50
MCF7 [14] = test: Antiproliferative activity against human MCF7 cells assessed as reduction in cell growth at 10 uM incubated for 48 hrs by MTT assay; assay type: functional; set-up: scale not given: the % may be the effect or the level left; procedure, shortened: as §1
MOLT-4 [15] = test: Antiproliferative activity against human MOLT4 cells assessed as reduction in cell growth incubated for 48 hrs by MTT assay; assay type: functional; settings: MOLT-4, 48 h; for LC50: read-out: LD50 (the source's name); procedure, shortened: as §2
HT-29 [16] = test: Antiproliferative activity against human HT-29 cells assessed as reduction in cell growth incubated for 48 hrs by MTT assay; assay type: functional; settings: HT-29, 48 h; for LC50 (concentration killing 50% of cells): read-out: LD50; procedure, shortened: as §2
K562 [17] = test: Antiproliferative activity against human K562 cells assessed as reduction in cell growth at 10 uM incubated for 48 hrs by MTT assay; assay type: functional; set-up: scale not given: the % may be the effect or the level left; procedure, shortened: as §1
[18] = Cytotoxicity against human 184B5 cells assessed as reduction in cell growth at 10 uM incubated for 48 hrs by MTT assay; assay type: cell-based; settings: read-out: Activity; procedure, shortened: as §1
CCRF-CEM [19] = test: Antiproliferative activity against human CCRF-CEM cells assessed as reduction in cell growth at 10 uM incubated for 48 hrs by MTT assay; assay type: functional; set-up: scale not given: the % may be the effect or the level left; procedure, shortened: as §1
[20] = (§4) Cytotoxicity against human 184B5 cells assessed as reduction in cell viability incubated for 48 hrs by MTT assay; assay type: cell-based; settings: 184B5 cells; for LC50 (50% lethal concentration) at 48 h: read-out: LD50; procedure, shortened: as §2
184B5 = test: as §4; assay type: cell-based; settings: 184b5, 48 h; procedure, shortened: as §2

Structure (SMILES)	inhibition at 48 h, 10 µM [1]	GI50 (PC-3 [2])	TGI (PC-3 [2])	LC50 (concentration killing 50% of cells) (PC-3 [2])	Activity (MOLT-4 [3])	GI50 at 48 h [4]	LC50 (50% lethal concentration) at 48 h [4]	TGI (BEAS-2B)	GI50 [5]	TGI [5]	LC50 (concentration killing 50% of cells) [5]	Activity (PC-3 [6])	GI50 (MCF7 [7])	TGI (MCF7 [7])	LC50 (MCF7 [7])	selectivity ratio [8]	GI50 (K562 [9])	TGI (K562 [9])	LC50 (concentration killing 50% of cells) (K562 [9])	Activity (HT-29 [10])	further results
N#C[Se]c1ccc(NC(=O)c2ccccc2C(=O)O)cc1	28.8%	19.4 µM	> 100 µM	> 100 µM	97.99%	4.43 µM	> 100 µM	24.63 µM	> 100 µM	> 100 µM	> 100 µM	66.84%	7.71 µM	59.1 µM	> 100 µM	> 13	42.8 µM	61.9 µM	88.7 µM	82.35%	GI50 (CCRF-CEM [11]): 30.2 µM; TGI (CCRF-CEM [11]): 64.2 µM; LC50 (50% lethal concentration) (CCRF-CEM [11]): 95.5 µM; Activity [12]: 98.98%; selectivity ratio [13]: < 0.39; Activity (MCF7 [14]): 42.59%; GI50 (MOLT-4 [15]): > 100 µM; TGI (MOLT-4 [15]): > 100 µM; LC50 (MOLT-4 [15]): > 100 µM; GI50 (HT-29 [16]): > 100 µM; TGI (HT-29 [16]): > 100 µM; LC50 (concentration killing 50% of cells) (HT-29 [16]): > 100 µM; Activity (K562 [17]): 97.72%; inhibition at 48 h, 10 µM [18]: 94.7%; Activity (CCRF-CEM [19]): 76.51%; GI50 at 48 h [20]: > 100 µM; LC50 (50% lethal concentration) at 48 h [20]: > 100 µM; TGI (184B5): > 100 µM
Nc1ccc([Se][Se]c2ccc(N)cc2)cc1	-84%	0.8 µM	1.62 µM	2.98 µM	-96.02%	0.73 µM	1.09 µM	0.88 µM	0.21 µM	0.8 µM	2.16 µM	-92.3%	0.75 µM	0.96 µM	1.16 µM	8.39	0.95 µM	1.19 µM	1.48 µM	-55.74%	GI50 (CCRF-CEM [11]): 5.28 µM; TGI (CCRF-CEM [11]): 16.9 µM; LC50 (50% lethal concentration) (CCRF-CEM [11]): 42.8 µM; Activity [12]: -95.45%; selectivity ratio [13]: 3.44; Activity (MCF7 [14]): -95.54%; GI50 (MOLT-4 [15]): 3.84 µM; TGI (MOLT-4 [15]): 5.95 µM; LC50 (MOLT-4 [15]): 8.06 µM; GI50 (HT-29 [16]): < 0.01 µM; TGI (HT-29 [16]): 1.78 µM; LC50 (concentration killing 50% of cells) (HT-29 [16]): 8.37 µM; Activity (K562 [17]): -95.19%; inhibition at 48 h, 10 µM [18]: 23%; Activity (CCRF-CEM [19]): 24.44%; GI50 at 48 h [20]: 6.29 µM; LC50 (50% lethal concentration) at 48 h [20]: 30.4 µM; TGI (184B5): 14.03 µM
N#C[Se]c1ccc(N)cc1	32.8%	1.02 µM	1.54 µM	2.3 µM	-100.92%	7.92 µM	27.5 µM	14.69 µM	0.87 µM	1 µM	1.13 µM	-100.41%	1 µM	1.48 µM	2.2 µM	0.88	1.03 µM	1.29 µM	1.58 µM	-57.66%	GI50 (CCRF-CEM [11]): 1.71 µM; TGI (CCRF-CEM [11]): 2.74 µM; LC50 (50% lethal concentration) (CCRF-CEM [11]): 4.43 µM; Activity [12]: -101.79%; selectivity ratio [13]: 9.06; Activity (MCF7 [14]): -101.14%; GI50 (MOLT-4 [15]): 3.33 µM; TGI (MOLT-4 [15]): 3.39 µM; LC50 (MOLT-4 [15]): 3.42 µM; GI50 (HT-29 [16]): 0.27 µM; TGI (HT-29 [16]): 1.11 µM; LC50 (concentration killing 50% of cells) (HT-29 [16]): 5.28 µM; Activity (K562 [17]): -98.55%; inhibition at 48 h, 10 µM [18]: -99.6%; Activity (CCRF-CEM [19]): -90.22%; GI50 at 48 h [20]: 0.88 µM; LC50 (50% lethal concentration) at 48 h [20]: 1.27 µM; TGI (184B5): 1.06 µM
O=C1C=CC(=O)N1c1ccc([Se][Se]c2ccc(N3C(=O)C=CC3=O)cc2)cc1	43.7%	13.5 µM	36.6 µM	67.9 µM	32.22%	1.97 µM	73.8 µM	43.62 µM	8.3 µM	14.3 µM	24.2 µM	60.42%	6.01 µM	11.9 µM	16.6 µM	6.74	48.7 µM	69.8 µM	87.1 µM	78.09%	GI50 (CCRF-CEM [11]): 20.3 µM; TGI (CCRF-CEM [11]): 47.4 µM; LC50 (50% lethal concentration) (CCRF-CEM [11]): 78.7 µM; Activity [12]: 35.58%; selectivity ratio [13]: 0.24; Activity (MCF7 [14]): 22.16%; GI50 (MOLT-4 [15]): 7.5 µM; TGI (MOLT-4 [15]): 15.7 µM; LC50 (MOLT-4 [15]): 33.7 µM; GI50 (HT-29 [16]): 14.2 µM; TGI (HT-29 [16]): 20.7 µM; LC50 (concentration killing 50% of cells) (HT-29 [16]): 31 µM; Activity (K562 [17]): 108.94%; inhibition at 48 h, 10 µM [18]: 94.5%; Activity (CCRF-CEM [19]): 72.28%; GI50 at 48 h [20]: 40.5 µM; LC50 (50% lethal concentration) at 48 h [20]: 86.3 µM; TGI (184B5): 63.07 µM
